Measured values from PMC9398548 (European journal of pharmaceutical sciences : official …, 2020).
Like-named read-outs stand apart in the source and are kept apart here.

Tests used:
[1] = tested on: human colon cancer HT-29 cells; conditions: read-out: antiproliferative IC50, HT-29 cells; ref Bonnet et al., 2014; cited from earlier work
[2] = tested on: murine leukemia P-388 cells; conditions: read-out: antiproliferative IC50, P-388 cells; ref Bonnet et al., 2014; cited from earlier work
[3] = tested on: human prostate cancer PC-3 cells; conditions: read-out: antiproliferative IC50, PC-3 cells; ref Bonnet et al., 2014; cited from earlier work
HDAC1 = HDAC1 (Homo sapiens, UniProt Q13547); assay: HDAC enzyme activity assay, HDAC1; type: biochemical
Sequence of HDAC1 (Q13547 whole entry, species assumed): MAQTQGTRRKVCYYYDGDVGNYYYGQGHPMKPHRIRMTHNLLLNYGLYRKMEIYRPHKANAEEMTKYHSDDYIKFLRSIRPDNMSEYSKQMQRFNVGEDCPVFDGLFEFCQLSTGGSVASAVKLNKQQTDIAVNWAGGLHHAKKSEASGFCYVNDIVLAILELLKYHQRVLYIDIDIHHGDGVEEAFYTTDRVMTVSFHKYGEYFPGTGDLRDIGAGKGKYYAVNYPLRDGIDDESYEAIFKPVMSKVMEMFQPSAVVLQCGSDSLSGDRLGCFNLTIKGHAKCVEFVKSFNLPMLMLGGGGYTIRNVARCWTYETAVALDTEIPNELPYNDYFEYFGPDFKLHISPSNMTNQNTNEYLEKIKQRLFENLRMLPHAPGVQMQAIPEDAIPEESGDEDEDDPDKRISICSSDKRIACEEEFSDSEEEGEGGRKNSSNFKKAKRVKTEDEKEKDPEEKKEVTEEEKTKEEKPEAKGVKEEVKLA

CEM cells = assay: MTT cytotoxicity assay in CEM cells; type: cell-based; conditions: read-out: CEM- IC50, 48 h, Mean±SD, n=3
Outline: (§1)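 Cells were grown in suspension in RPMI 1640 with 10% FBS and penicillin/streptomycin/amphotericin B at 37 °C under 5% CO2. They were seeded at ~5×10^3 cells/well, kept overnight, then exposed to test compounds diluted in DMSO for 48 h. Cells were pelleted (300 g, 4 °C, 5 min) and washed twice in phosphate buffer. MTT (5 mg/ml stock) was added for 4 h at 37 °C, formazan dissolved in DMSO, and A570 read. Triplicate; IC50 given as mean±SD.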

HDAC8 = biological target: T1, HDAC8 (Homo sapiens, UniProt Q9BY41); assay: HDAC enzyme activity assay, HDAC8; type: biochemical; conditions: for HDAC-8 relative enzyme activity: primary screening at 50 μM
T1 sequence (Q9BY41 1-377): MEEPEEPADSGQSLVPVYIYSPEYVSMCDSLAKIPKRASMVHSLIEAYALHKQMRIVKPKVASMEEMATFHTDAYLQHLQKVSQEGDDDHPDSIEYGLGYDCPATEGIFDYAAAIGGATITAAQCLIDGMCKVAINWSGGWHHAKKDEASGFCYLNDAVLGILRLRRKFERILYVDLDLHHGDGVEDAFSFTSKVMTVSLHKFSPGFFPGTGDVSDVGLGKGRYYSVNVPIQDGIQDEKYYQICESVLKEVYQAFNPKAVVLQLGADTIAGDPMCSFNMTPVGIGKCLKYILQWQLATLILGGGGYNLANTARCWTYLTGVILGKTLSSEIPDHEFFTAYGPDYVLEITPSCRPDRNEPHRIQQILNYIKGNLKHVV
Outline: (§2)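 Enzymes were recombinant: HDAC8, and the codon-optimised human HDAC4 catalytic domain (pET14b). Serial inhibitor dilutions in 25 mM Tris-HCl, 75 mM KCl, 0.001% Pluronic F-127, pH 8.0 were pre-incubated with enzyme for 1 h at 30 °C. Reaction ran 60 min at 30 °C with 20 μM Boc-Lys(trifluoroacetyl)-AMC and was stopped with 1.7 μM SATFMK. Trypsin (0.4 mg/ml) released AMC; fluorescence read at Ex 350/Em 450 nm. Triplicate; IC50 from dose-response curves.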

HDAC6 = biological target: T2, HDAC6 (Homo sapiens, UniProt Q9UBN7); assay: HDAC enzyme activity assay, HDAC6; type: biochemical
T2 sequence (Q9UBN7 1-1215): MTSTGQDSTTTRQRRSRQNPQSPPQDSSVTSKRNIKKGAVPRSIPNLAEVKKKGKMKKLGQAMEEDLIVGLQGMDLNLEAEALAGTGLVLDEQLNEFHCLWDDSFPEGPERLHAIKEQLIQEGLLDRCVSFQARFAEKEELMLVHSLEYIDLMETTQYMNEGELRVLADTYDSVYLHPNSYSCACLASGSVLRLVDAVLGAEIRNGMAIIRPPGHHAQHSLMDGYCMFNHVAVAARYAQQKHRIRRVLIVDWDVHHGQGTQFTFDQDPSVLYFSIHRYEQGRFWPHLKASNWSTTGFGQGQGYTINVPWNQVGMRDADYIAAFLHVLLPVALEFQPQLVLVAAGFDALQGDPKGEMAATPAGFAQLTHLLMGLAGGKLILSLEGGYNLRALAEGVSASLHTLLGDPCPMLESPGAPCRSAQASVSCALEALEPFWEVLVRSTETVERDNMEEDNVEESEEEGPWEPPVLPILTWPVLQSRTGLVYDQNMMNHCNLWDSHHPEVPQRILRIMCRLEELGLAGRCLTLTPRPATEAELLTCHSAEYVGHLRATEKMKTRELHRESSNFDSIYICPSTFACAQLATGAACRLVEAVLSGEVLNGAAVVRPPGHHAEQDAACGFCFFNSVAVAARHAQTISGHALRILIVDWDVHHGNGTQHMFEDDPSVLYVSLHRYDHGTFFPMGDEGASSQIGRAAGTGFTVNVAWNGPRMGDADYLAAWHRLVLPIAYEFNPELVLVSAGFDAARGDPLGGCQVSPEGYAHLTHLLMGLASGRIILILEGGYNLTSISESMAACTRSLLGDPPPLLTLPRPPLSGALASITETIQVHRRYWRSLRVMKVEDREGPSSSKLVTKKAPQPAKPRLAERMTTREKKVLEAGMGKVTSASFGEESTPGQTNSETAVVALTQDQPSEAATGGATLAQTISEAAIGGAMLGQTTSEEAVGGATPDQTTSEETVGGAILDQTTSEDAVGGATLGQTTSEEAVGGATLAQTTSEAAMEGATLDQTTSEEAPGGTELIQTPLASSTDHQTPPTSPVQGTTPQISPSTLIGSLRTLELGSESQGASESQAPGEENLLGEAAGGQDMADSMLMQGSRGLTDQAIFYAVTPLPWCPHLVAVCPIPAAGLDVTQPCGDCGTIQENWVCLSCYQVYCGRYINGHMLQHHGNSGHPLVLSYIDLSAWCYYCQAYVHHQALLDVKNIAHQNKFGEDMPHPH

K562 cells = assay: MTT cytotoxicity assay in K562 cells; type: cell-based; conditions: read-out: K562- IC50
Outline: as §1

HDAC4 = HDAC4 (Homo sapiens, UniProt P56524); assay: HDAC enzyme activity assay, HDAC4; type: biochemical
Sequence of HDAC4 (P56524 655-1084 limits assumed): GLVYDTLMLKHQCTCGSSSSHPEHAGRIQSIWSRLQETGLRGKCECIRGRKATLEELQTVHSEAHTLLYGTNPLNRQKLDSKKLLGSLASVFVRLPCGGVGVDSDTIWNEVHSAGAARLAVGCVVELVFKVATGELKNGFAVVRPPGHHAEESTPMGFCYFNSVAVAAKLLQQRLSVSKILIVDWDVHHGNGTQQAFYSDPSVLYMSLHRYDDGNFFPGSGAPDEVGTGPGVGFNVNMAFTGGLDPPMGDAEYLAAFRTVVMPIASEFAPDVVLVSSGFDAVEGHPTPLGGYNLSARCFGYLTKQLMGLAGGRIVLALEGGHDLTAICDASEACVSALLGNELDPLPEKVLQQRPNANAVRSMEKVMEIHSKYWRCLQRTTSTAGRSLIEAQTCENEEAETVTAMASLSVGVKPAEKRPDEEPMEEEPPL
Outline: as §2

[4] = read-out: HDAC1 IC50, Means ±SD, n=3
[5] = read-out: HDAC8 IC50, Means ±SD, n=3
[6] = read-out: HDAC6 IC50, Means ±SD, n=3
[7] = read-out: HDAC4 IC50, Means ±SD, n=3

Row | IC50 (HDAC1; [4]) [µM] | HDAC-8 relative enzyme activity (HDAC8) [%] | IC50 (HDAC8; [5]) [µM] | IC50 (HDAC6; [6]) [µM] | IC50 (HDAC4; [7]) [µM] | IC50 (HDAC1) [µM] | IC50 (HDAC8) [µM] | IC50 (HDAC6) [µM] | IC50 (HDAC4) [µM] | SMILES | IC50 [1] [µM] | IC50 [2] [µM] | IC50 [3] [µM] | IC50 (CEM cells) [µM] | IC50 (K562 cells; MTT, 48 h, Mean±SD, n=3) [µM] | IC50 (K562 cells; Homo sapiens, K562, 48 h) [µM]
1 |  |  |  |  |  |  |  |  |  | O=C1C[C@@H]2/C(=C(O)\C=C\c3ccccc3)C(=O)C=C[C@@H]2O1 [(+)-Cryptocaryone] | 0.32 | 0.04 | 1.6 |  |  | 
2 | > 50 | < 50 | 20 ± 3 | 16 ± 2 | > 50 |  |  |  |  | O=C(CN1C(=O)SC(=Cc2ccc(Br)cc2)C1=O)Nc1ccc(Cl)cc1C(F)(F)F [Compound G1, 2-[5-(4-Bromobenzylidene)-2,4-dioxo-thiazolidin-3-yl]-N-(4-chloro-2-trifluromethylphenyl) acetamide] |  |  |  | 25.1 ± 1.84 | 24 ± 0.58 | 
3 | > 50 | < 50 | 16 ± 2 | 17 ± 2 | > 50 |  |  |  |  | Cc1ccc(C=C2SC(=O)N(CC(=O)Nc3ccc(Cl)cc3C(F)(F)F)C2=O)cc1C [Compound G3, N-(4-Chloro-2-trifluoromethylphenyl)-2-[5-(3,4-dimethylbenzylidene)-2,4-dioxothiazolidin-3-yl] acetamide] |  |  |  | 25.9 ± 2.95 | 26.4 ± 3.07 | 
4 |  | < 50 |  |  |  | 31 ± 1.1 | 18 ± 2 | 14 ± 3 | > 50 | Cc1ccc(C=C2SC(=O)N(CC(=O)Nc3ccc(Cl)cc3C(F)(F)F)C2=O)cc1 [Compound G11, N-(4-Chloro-2-trifluoromethylphenyl)-2-[5-(4-methylbenzylidene)-2,4-dioxothiazolidin-3-yl]acetamide] |  |  |  |  |  | 34.6 ± 3.57
5 |  | < 50 |  |  |  | > 50 | 11 ± 1 | 42 | > 50 | O=C(CN1C(=O)SC(=Cc2ccccc2)C1=O)Nc1ccc(Cl)cc1C(F)(F)F [Compound G13, 2-[5-Benzylidene-2,4-dioxothiazolidin-3-yl]-N-(4-chloro-2-trifluoromethylphenyl)acetamide] |  |  |  |  |  | 41.7 ± 3.9
